Test: silicate ester hydrolysis rate study by 1H NMR
Format: physicochemical
Settings: for ∼krel of hydrolysis at C2′: C2′ silicate; for ∼krel of hydrolysis at C2′ / ∼krel of hydrolysis at C7: kobs relative to that of 1d; for ∼krel of hydrolysis at C7: C7 silicate; for difference in krel, triethyl vs trioctyl silicate: 1a vs 1b (PTX) or 4a vs 4b
Summary of the method: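 About 10 mg silicate ester in 900 μL acetone-d6, then 100 μL of 9:1 v/v D2O/TFA added and mixed. Held at 22 °C ± 1.0 °C. 1H NMR at 500 MHz (16 or 32 transients) at 8–30 time points over more than 3 half-lives. The 2′/7-methine signals of silicate and free taxane were integrated against H5. kobs came from the ln[species] vs time slope (three replicates). krel is kobs divided by that of the reference silicate.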

CCCCCCCCO[Si](OCCCCCCCC)(OCCCCCCCC)O[C@H]1C[C@H]2OC[C@@]2(OC(C)=O)[C@H]2[C@H](OC(=O)c3ccccc3)[C@]3(O)C[C@H](OC(=O)[C@H](O[Si](OCCCCCCCC)(OCCCCCCCC)OCCCCCCCC)[C@@H](NC(=O)c4ccccc4)c4ccccc4)C(C)=C([C@@H](OC(C)=O)C(=O)[C@]12C)C3(C)C [2b, 2′,7-Di-O-(Tri-n-octyloxysilyl)paclitaxel]
∼krel of hydrolysis at C2′: 3800 | ∼krel of hydrolysis at C7: 340

2′-O-(Tri-n-octyloxysilyl)docetaxel [4b]
∼krel of hydrolysis at C2′: 2600

2′-(Di-tert-butoxyethoxysilyl)docetaxel [4e]
∼krel of hydrolysis at C2′: 5.0

CC(=O)O[C@H]1C(=O)[C@@]2(C)[C@H]([C@H](OC(=O)c3ccccc3)[C@]3(O)C[C@H](OC(=O)[C@H](O[Si](OC(C)=O)(OC(C)(C)C)OC(C)(C)C)[C@@H](NC(=O)c4ccccc4)c4ccccc4)C(C)=C1C3(C)C)[C@]1(OC(C)=O)CO[C@@H]1C[C@@H]2O [1g, 2′-O-(Di-tert-butoxyacetoxysilyl)paclitaxel]
∼krel of hydrolysis at C2′: 1900

CC(=O)O[C@H]1C(=O)[C@]2(C)[C@@H](O[Si](OC(C)C)(OC(C)C)OC(C)C)C[C@H]3OC[C@@]3(OC(C)=O)[C@H]2[C@H](OC(=O)c2ccccc2)[C@]2(O)C[C@H](OC(=O)[C@H](O[Si](OC(C)C)(OC(C)C)OC(C)C)[C@@H](NC(=O)c3ccccc3)c3ccccc3)C(C)=C1C2(C)C [2c, 2′,7-Di-O-(triisopropoxysilyl)paclitaxel]
∼krel of hydrolysis at C2′: 520 | ∼krel of hydrolysis at C7: 46

CC(=O)O[C@H]1C(=O)[C@@]2(C)[C@H]([C@H](OC(=O)c3ccccc3)[C@]3(O)C[C@H](OC(=O)[C@H](O[Si](OC(C)C)(OC(C)C)OC(C)C)[C@@H](NC(=O)c4ccccc4)c4ccccc4)C(C)=C1C3(C)C)[C@]1(OC(C)=O)CO[C@@H]1C[C@@H]2O [1c, 2′-O-[(Triisopropoxy)silyl]paclitaxel]
∼krel of hydrolysis at C2′: 570

CC(=O)O[C@H]1C(=O)[C@@]2(C)[C@H]([C@H](OC(=O)c3ccccc3)[C@]3(O)C[C@H](OC(=O)[C@H](O[Si](OC4CC(C)CCC4C(C)C)(OC4CC(C)CCC4C(C)C)OC4CC(C)CCC4C(C)C)[C@@H](NC(=O)c4ccccc4)c4ccccc4)C(C)=C1C3(C)C)[C@]1(OC(C)=O)CO[C@@H]1C[C@@H]2O (some centres unmarked) [1d, 2′-[(Trimenthyloxy)silyl]paclitaxel]
∼krel of hydrolysis at C2′: 1.0

2′-(Trimenthyloxysilyloxy)docetaxel [4d]
∼krel of hydrolysis at C2′: 0.88

CCO[Si](OCC)(OCC)O[C@H]1C[C@H]2OC[C@@]2(OC(C)=O)[C@H]2[C@H](OC(=O)c3ccccc3)[C@]3(O)C[C@H](OC(=O)[C@H](O)[C@@H](NC(=O)c4ccccc4)c4ccccc4)C(C)=C([C@@H](OC(C)=O)C(=O)[C@]12C)C3(C)C [3a, 7-O-(Triethoxysilyl)paclitaxel]
∼krel of hydrolysis at C7: 2200

2′-O-(Triisopropoxysilyl)docetaxel [4c]
∼krel of hydrolysis at C2′: 260

2′-O-(Triethoxysilyl)docetaxel [4a]
difference in krel, triethyl vs trioctyl silicate: ~3 | ∼krel of hydrolysis at C2′: 6500

CCCCCCCCO[Si](OCCCCCCCC)(OCCCCCCCC)O[C@H]1C[C@H]2OC[C@@]2(OC(C)=O)[C@H]2[C@H](OC(=O)c3ccccc3)[C@]3(O)C[C@H](OC(=O)[C@H](O)[C@@H](NC(=O)c4ccccc4)c4ccccc4)C(C)=C([C@@H](OC(C)=O)C(=O)[C@]12C)C3(C)C [3b, 7-O-(Tri-n-octyloxysilyl)paclitaxel]
∼krel of hydrolysis at C7: 450

CCO[Si](OCC)(OCC)O[C@H]1C[C@H]2OC[C@@]2(OC(C)=O)[C@H]2[C@H](OC(=O)c3ccccc3)[C@]3(O)C[C@H](OC(=O)[C@H](O[Si](OCC)(OCC)OCC)[C@@H](NC(=O)c4ccccc4)c4ccccc4)C(C)=C([C@@H](OC(C)=O)C(=O)[C@]12C)C3(C)C [2a, 2′,7-Di-O-(triethoxysilyl)paclitaxel]
∼krel of hydrolysis at C2′: 15000 | ∼krel of hydrolysis at C7: 2100

CCO[Si](O[C@@H](C(=O)O[C@H]1C[C@@]2(O)[C@@H](OC(=O)c3ccccc3)[C@@H]3[C@]4(OC(C)=O)CO[C@@H]4C[C@H](O)[C@@]3(C)C(=O)[C@H](OC(C)=O)C(=C1C)C2(C)C)[C@@H](NC(=O)c1ccccc1)c1ccccc1)(OC(C)(C)C)OC(C)(C)C [1f, 2′-O-[(Di-tert-butoxy)(ethoxy)silyl]paclitaxel]
∼krel of hydrolysis at C2′: 5.6

CCO[Si](OCC)(OCC)O[C@@H](C(=O)O[C@H]1C[C@@]2(O)[C@@H](OC(=O)c3ccccc3)[C@@H]3[C@]4(OC(C)=O)CO[C@@H]4C[C@H](O)[C@@]3(C)C(=O)[C@H](OC(C)=O)C(=C1C)C2(C)C)[C@@H](NC(=O)c1ccccc1)c1ccccc1 [1a, 2′-O-[(Triethoxy)silyl]paclitaxel]
difference in krel, triethyl vs trioctyl silicate: ~3 | ∼krel of hydrolysis at C2′: 18000

— publication PMC3983351 (Journal of Medicinal Chemistry, 2014)
